Reference: ChEMBL document CHEMBL1125331, “6-Hydroxy-3-n-propyl-2,3,4,5-tetrahydro-1H-3-benzazepine and analogs: new centrally acting 5-HT1A receptor agonists” (J Med Chem, 1992)

Assays:
[1] = target: T1, 5-hydroxytryptamine receptor 1A (Rattus norvegicus, UniProt P19327); experiment: Inhibitory activity against 5-hydroxytryptamine 1A receptor in rats, using [3H]8-OH-DPAT as radioligand
T1 sequence (P19327 whole entry): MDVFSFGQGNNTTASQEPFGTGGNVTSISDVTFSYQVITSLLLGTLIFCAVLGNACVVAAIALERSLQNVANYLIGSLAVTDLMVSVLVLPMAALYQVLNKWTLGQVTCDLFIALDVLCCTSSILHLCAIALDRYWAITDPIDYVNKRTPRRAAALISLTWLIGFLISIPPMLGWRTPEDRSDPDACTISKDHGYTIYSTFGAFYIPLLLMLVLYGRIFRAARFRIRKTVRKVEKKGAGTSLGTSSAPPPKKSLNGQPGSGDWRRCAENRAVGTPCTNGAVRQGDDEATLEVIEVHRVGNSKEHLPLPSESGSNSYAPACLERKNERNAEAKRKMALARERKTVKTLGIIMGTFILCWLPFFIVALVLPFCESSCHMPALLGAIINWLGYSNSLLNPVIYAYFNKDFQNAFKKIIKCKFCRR
How it was run: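 Rat whole-brain membranes (minus brainstem and cerebellum) in 50 mM Tris pH 8.0 with 120 mM NaCl, 4 mM CaCl2, 4 mM MgCl2 and 10 μM pargyline. Rapid filtration, then scintillation counting. Nonspecific binding defined with 10 μM 5-HT. IC50 by semi-log plot and linear regression.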

D(2) dopamine receptor = D(2) dopamine receptor (Rattus norvegicus, UniProt P61169); experiment: Inhibitory activity against Dopamine receptor D2 in rats using [3H]spiperone as radioligand
How it was run: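 Rat striatal membranes in 50 mM potassium phosphate buffer pH 7.4 were incubated with 0.5 nM [3H]spiperone for 10 min at 37 °C. Specific binding was defined with 10 μM 6,7-ADTN.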

Rattus norvegicus [2] = experiment: Effect evaluated in vivo on 5-HTP accumulation in limbic system at a dose 3.1 umol/kg (p.o.); assay type: functional
How it was run: (§1)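 Oral dosing in male Sprague-Dawley rats (200–300 g) pretreated with reserpine 5 mg/kg sc 18 h before. After decarboxylase inhibition with NSD 1015, brain 5-HTP or dopa accumulation (HPLC-electrochemical detection) indexed 5-HT synthesis, DA synthesis (limbic) or NE synthesis (hemispheres, mainly cortex).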

Rattus norvegicus [3] = experiment: Effect evaluated in vivo on 5-HTP accumulation in limbic system at a dose 3.1 umol/kg (s.c.); assay type: functional
How it was run: (§2)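 Male Sprague-Dawley rats (200–300 g) were pretreated with reserpine 5 mg/kg sc 18 h before. Test compound was given sc at 5 mL/kg in neutral solution. 5-HT synthesis rate was indexed by […] 5-HTP accumulation after decarboxylase inhibition with NSD 1015, measured by HPLC-electrochemical detection. Dose-response used 4–6 dose levels, n = 4.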

Rattus norvegicus [4] = experiment: Effect evaluated in vivo on 5-HTP accumulation in limbic system at a dose 50 umol/kg (p.o.); assay type: functional; how it was run: as §1
Rattus norvegicus [5] = experiment: Effect evaluated in vivo on 5-HTP accumulation in limbic system at a dose 50 umol/kg (s.c.); assay type: functional; how it was run: as §2
Rattus norvegicus [6] = experiment: Effect evaluated in vivo on 5-HTP accumulation in NE-rich hemispheres at a 0.20 dose uM/kg(sc); assay type: functional
How it was run: (§3)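 Male Sprague-Dawley rats (200–300 g) were pretreated with reserpine 5 mg/kg sc 18 h beforehand. Test drug was given at neutral pH, 5 mL/kg. Aromatic amino acid decarboxylase was blocked with NSD 1015. 5-HTP in the dissected brain region was assayed by HPLC with electrochemical detection.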

Rattus norvegicus [7] = experiment: Effect evaluated in vivo on 5-HTP accumulation in NE-rich hemispheres at a 0.80 dose uM/kg(sc); assay type: functional; how it was run: as §3
Rattus norvegicus [8] = experiment: Effect evaluated in vivo on 5-HTP accumulation in corpus striatum at a dose 12.5 umol/kg (p.o.); assay type: functional; how it was run: as §3
Rattus norvegicus [9] = experiment: Effect evaluated in vivo on 5-HTP accumulation in corpus striatum at a dose 3.1 umol/kg (p.o.); assay type: functional; how it was run: as §3
Rattus norvegicus [10] = experiment: Effect evaluated in vivo on 5-HTP accumulation in corpus striatum at a dose 3.1 umol/kg (s.c.); assay type: functional; how it was run: as §3
Rattus norvegicus [11] = experiment: Effect evaluated in vivo on 5-HTP accumulation in corpus striatum at a dose 50 umol/kg (p.o.); assay type: functional; how it was run: as §3
Rattus norvegicus [12] = experiment: Effect evaluated in vivo on 5-HTP accumulation in corpus striatum after perioral administration; assay type: functional; how it was run: as §3
Rattus norvegicus [13] = experiment: Effect evaluated in vivo on 5-HTP accumulation in limbic system after perioral administration; assay type: functional; how it was run: as §3
Rattus norvegicus [14] = experiment: Effect evaluated in vivo on 5-HTP accumulation in limbic system after subcutaneous administration; assay type: functional; settings: sc; how it was run: as §3
Rattus norvegicus [15] = experiment: Effect evaluated in vivo on 5-HTP accumulation in corpus striatum at a dose 50 umol/kg (s.c.); assay type: functional; how it was run: as §3
Rattus norvegicus [16] = experiment: Effect evaluated in vivo on 5-HTP accumulation in limbic system at a dose 0.20 umol/kg (s.c.); assay type: functional; how it was run: as §3
Rattus norvegicus [17] = experiment: Effect evaluated in vivo on 5-HTP accumulation in limbic system at a dose 0.80 umol/kg (p.o.); assay type: functional; how it was run: as §1
Rattus norvegicus [18] = experiment: Effect evaluated in vivo on 5-HTP accumulation in limbic system at a dose 0.80 umol/kg (s.c.); assay type: functional; how it was run: as §2
Rattus norvegicus [19] = experiment: Effect evaluated in vivo on 5-HTP accumulation in limbic system at a dose 12.5 umol/kg (p.o.); assay type: functional; how it was run: as §1
Rattus norvegicus [20] = experiment: Effect evaluated in vivo on 5-HTP accumulation in NE-rich hemispheres after perioral administration; assay type: functional; how it was run: as §3
Rattus norvegicus [21] = experiment: Effect evaluated in vivo on 5-HTP accumulation in NE-rich hemispheres after subcutaneous administration; assay type: functional; settings: sc; how it was run: as §3
Rattus norvegicus [22] = experiment: Effect evaluated in vivo on 5-HTP accumulation in NE-rich hemispheres at a 3.1 dose uM/kg(sc); assay type: functional; how it was run: as §3
Rattus norvegicus [23] = experiment: Effect evaluated in vivo on 5-HTP accumulation in NE-rich hemispheres at a 50 dose uM/kg(sc); assay type: functional; how it was run: as §3
Rattus norvegicus [24] = experiment: Effect evaluated in vivo on 5-HTP accumulation in corpus striatum after subcutaneous administration; assay type: functional; settings: sc; how it was run: as §3
Rattus norvegicus [25] = experiment: Effect evaluated in vivo on 5-HTP accumulation in corpus striatum at a dose 0.20 umol/kg (s.c.); assay type: functional; how it was run: as §3
Rattus norvegicus [26] = experiment: Effect evaluated in vivo on 5-HTP accumulation in corpus striatum at a dose 0.80 umol/kg (p.o.); assay type: functional; how it was run: as §3
Rattus norvegicus [27] = experiment: Effect evaluated in vivo on 5-HTP accumulation in corpus striatum at a dose 0.80 umol/kg (s.c.); assay type: functional; how it was run: as §3
Rattus norvegicus [28] = experiment: The compound was tested in vivo for locomotor activity in rats at 50 umol/kg after perioral administration; assay type: functional
How it was run: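 Reserpine-pretreated rats (5 mg/kg sc, 18 h before) received test compound orally. Photocell motility counts were accumulated over 30 min, and gross behaviour, including 5-HT syndrome, was observed.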

Rattus norvegicus [29] = experiment: The compound was tested in vivo for locomotor activity in rats at 50 umol/kg after subcutaneous administration; assay type: functional
How it was run: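 Male Sprague-Dawley rats received reserpine 5 mg/kg sc in the neck 18 h before testing. Test compound was given sc in the neck (n = 4). Rats were placed singly in photocell motility meters immediately after dosing, and counts were accumulated over 30 min (tests 9 a.m.–1 p.m.). Gross behaviour, including 5-HT syndrome, was observed throughout.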

D(2) dopamine receptor, sequence (P61169 whole entry): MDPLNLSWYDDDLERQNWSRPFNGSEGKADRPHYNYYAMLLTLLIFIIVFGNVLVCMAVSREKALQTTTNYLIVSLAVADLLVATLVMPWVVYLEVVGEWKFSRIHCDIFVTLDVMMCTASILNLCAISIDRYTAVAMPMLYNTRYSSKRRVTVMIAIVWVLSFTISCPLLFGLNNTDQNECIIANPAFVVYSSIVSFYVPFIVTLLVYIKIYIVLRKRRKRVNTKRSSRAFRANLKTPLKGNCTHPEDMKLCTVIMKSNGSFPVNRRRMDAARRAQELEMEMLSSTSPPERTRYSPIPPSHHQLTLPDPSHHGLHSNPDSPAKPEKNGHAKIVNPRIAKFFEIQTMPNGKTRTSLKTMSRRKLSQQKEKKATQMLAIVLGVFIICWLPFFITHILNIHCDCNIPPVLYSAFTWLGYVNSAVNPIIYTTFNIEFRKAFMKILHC

**Q.** With `CCCN1CCc2c(Br)ccc(OC)c2CC1` as the compound, how does the IC50 [1] read?
**A.** 28 nM

**Q.** And the IC50 (D(2) dopamine receptor)?
**A.** 680 nM

**Q.** What about the Control (Rattus norvegicus [2]) of the same compound?
**A.** 90%

**Q.** And the Control (Rattus norvegicus [3])?
**A.** 69%

**Q.** What about the Control (Rattus norvegicus [4]) of the same compound?
**A.** 48%

**Q.** What about the Control (Rattus norvegicus [5]) of the same compound?
**A.** 48%

**Q.** What about the Control (Rattus norvegicus [6]) of the same compound?
**A.** 102%

**Q.** And the Control (Rattus norvegicus [7])?
**A.** 111%

**Q.** What about the Control (Rattus norvegicus [8]) of the same compound?
**A.** 77%

**Q.** And the Control (Rattus norvegicus [9])?
**A.** 96%

**Q.** And the Control (Rattus norvegicus [10])?
**A.** 71%

**Q.** What about the Control (Rattus norvegicus [11]) of the same compound?
**A.** 50%

**Q.** And the ED50 (Rattus norvegicus [12])?
**A.** 14 µmol/kg

**Q.** And the ED50 (Rattus norvegicus [13])?
**A.** 13 µmol/kg

**Q.** What about the ED50 (Rattus norvegicus [14]) of the same compound?
**A.** 2.7 µmol/kg

**Q.** What about the Control (Rattus norvegicus [15]) of the same compound?
**A.** 50%

**Q.** What about the Control (Rattus norvegicus [16]) of the same compound?
**A.** 108%

**Q.** And the Control (Rattus norvegicus [17])?
**A.** 88%

**Q.** And the Control (Rattus norvegicus [18])?
**A.** 118%

**Q.** And the Control (Rattus norvegicus [19])?
**A.** 76%

**Q.** And the ED50 (Rattus norvegicus [20])?
**A.** 21 µmol/kg

**Q.** What about the ED50 (Rattus norvegicus [21]) of the same compound?
**A.** 5 µmol/kg

**Q.** What about the Control (Rattus norvegicus [22]) of the same compound?
**A.** 83%

**Q.** And the Control (Rattus norvegicus [23])?
**A.** 43%

**Q.** And the ED50 (Rattus norvegicus [24])?
**A.** 3.2 µmol/kg

**Q.** What about the Control (Rattus norvegicus [25]) of the same compound?
**A.** 117%

**Q.** What about the Control (Rattus norvegicus [26]) of the same compound?
**A.** 112%

**Q.** And the Control (Rattus norvegicus [27])?
**A.** 130%

**Q.** And the Locomotor activity (Rattus norvegicus [28])?
**A.** 21

**Q.** What about the Locomotor activity (Rattus norvegicus [29]) of the same compound?
**A.** 108
